Experimental data from different studies.
Protocols differ between the studies behind these lines.
BCHE: Cholinesterase (BCHE, Homo sapiens, UniProt P06276)
MC4R: Melanocortin receptor 4 (MC4R, Homo sapiens, UniProt P32245)
CYSLTR1: Cysteinyl leukotriene receptor 1 (CYSLTR1, Homo sapiens, UniProt Q9Y271)

C=CCn1c2cc(OC(=O)CCCCN3CCN(Cc4ccccc4Cl)CC3)ccc2c2ccnc(C)c21  inhibition (BCHE; enzyme activity; inhibitor; Ellman; 1 µM): 46.1%
COc1ccc(S(=O)(=O)N2CCCCC2)cc1C  inhibition (MC4R; ligand displacement; radioligand; 10 µM): < 30%
CN(CCN1CCC(OC(=O)Nc2ccccc2-c2ccccc2)CC1)C(=O)c1ccc(CN2CCC(C(N)=O)CC2)cc1  inhibition (CYSLTR1; ligand displacement; radioligand; 1 µM): -13%
Cn1cc(-c2cccc(N3CCc4c(sc5c4CC(C)(C)C5)C3=O)c2CO)cc(Nc2ccncn2)c1=O  inhibition (Tyrosine-protein kinase Fgr (FGR, Homo sapiens, UniProt P09769); enzyme activity; inhibitor; 1 µM): 53%
C#Cc1n[nH]c2c(-c3cn(C(C)c4ccccn4)c(=O)[nH]c3=O)cc(F)cc12 (stereo not shown)  inhibition (Fibroblast growth factor receptor 4 (FGFR4, Homo sapiens, UniProt P22455); enzyme activity; inhibitor; 1 µM): 0.5%
COc1cc(Nc2ncc(F)c(Nc3ccc4c(n3)NC(=O)C(C)(C)O4)n2)cc(OC)c1OC  inhibition (Interferon-induced, double-stranded RNA-activated protein kinase (EIF2AK2, Homo sapiens, UniProt P19525); binding; competition with immobilised ligand; 10 µM): 86%
C=CCn1c2cc(OC(=O)CCCCN3CCN(Cc4cccc(C(F)(F)F)c4)CC3)ccc2c2ccnc(C)c21  inhibition (BCHE; enzyme activity; inhibitor; Ellman; 1 µM): 40.2%
O=C(Nc1cccnn1)N1CCN([C@@H]2CCOc3cc(C(F)(F)F)ccc32)CC1  inhibition (CYSLTR1; ligand displacement; 20 µM): 6%
COc1cc2c(cc1OC)C(=O)C(CC1CCN(Cc3ccccc3)CC1)C2 (stereo not shown)  inhibition (BCHE; enzyme activity; inhibitor; Ellman; 1 µM): 22.5%
CCN(CC)CCCC[C@H](NC(=O)[C@H](CC(C)C)NC(=O)[C@H](C)NC(=O)[C@H](Cc1ccccc1)NC(=O)c1ccc(C(C)(C)C)cc1)C(=O)N[C@@H](CO)C(=O)OC  inhibition (MC4R; ligand displacement; radioligand; 10 µM): 16%
C=CCn1c2cc(OC(=O)CCCCN3CCN(Cc4ccccc4F)CC3)ccc2c2ccnc(C)c21  inhibition (BCHE; enzyme activity; inhibitor; Ellman; 1 µM): 21%
COc1cc(CNC(=O)CCCC/C=C/C(C)C)ccc1O  inhibition (DNA dC->dU-editing enzyme APOBEC-3B (Homo sapiens, UniProt Q9UH17); enzyme activity; inhibitor; fluorescence; 100 µM): 32.3%
[C-]#[O+]  inhibition (Catalase (CAT, Bos taurus, UniProt P00432); enzyme activity; inhibitor; 1 mM): 70%
